Data taken from ChEMBL document CHEMBL1124674, “Chemical and biological properties of a new series of cis-diammineplatinum(II) antitumor agents containing three nitrogen donors: cis-[Pt(NH3)2(N-donor)Cl]+” (J Med Chem, 1989).

System: Mus musculus
Assay: Compound is tested against sarcoma 180 ascites (S180a) in female CFW mice, and evaluated for the best percent of increase in life span at optimal dose of 80 mg/kg
Format: functional, organism-based
Set-up: dose 80 mg/kg
In short: (§1)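 Female CFW mice (18-25 g) were inoculated ip with 2×10^6 S180a cells on day 0. Single ip dose in 0.5 mL water on day 1, over 6 dose-doublings up to 320 mg/kg, 6 mice per dose. Controls got water; the cisplatin control got 8 mg/kg in 0.15 M NaCl. Run for twice control MST, with survivors counted dead then. %ILS, ≥50% = active.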

Substance	ILS
cis[Pt(NH3)2(N1-4-bromopyridine)Cl]Cl	102%
cis[Pt(NH3)2(N1-cytisine)Cl]Cl	92%
cis[Pt(NH3)2(N3-2,deoxycytidine)Cl]Cl	85%
cis[Pt(NH3)2(N1-pyridine)Cl]Cl	26%
cis[Pt(NH3)2(N1-3-hydroxypyridine)Cl]Cl	69%
cis[Pt(NH3)2(N1-6-methoxy-3-hydroxy-hydroxypyridine)Cl]Cl H2O	93%
cis[Pt(NH3)2(N7-2,deoxyguanosine)Cl]NO3; H2O	88%
cis[Pt(NH3)2(N1-methyl isonicotinate)Cl]Cl	31%
[Pt(NH3)2(N1-pyridine)Cl]Cl	17%

System: Mus musculus
Assay: Compound is tested against sarcoma 180 ascites (S180a) in female CFW mice, and evaluated for the best percent of increase in life span at optimal dose of 8 mg/kg
Format: functional, organism-based
Set-up: dose 8 mg/kg
In short: as §1

Substance	ILS
CISPLATIN	81%

System: Mus musculus
Assay: Compound is tested against sarcoma 180 ascites (S180a) in female CFW mice, and evaluated for the best percent of increase in life span at optimal dose of 320 mg/kg
Format: functional, organism-based
Set-up: dose 320 mg/kg
In short: as §1

Substance	ILS
cis[Pt(NH3)2(N3-cytidinepyridine)Cl]NO3	30%

System: Mus musculus
Assay: Compound is tested against sarcoma 180 ascites (S180a) in female CFW mice, and evaluated for the best percent of increase in life span at optimal dose of 40 mg/kg
Format: functional, organism-based
Set-up: dose 40 mg/kg
In short: as §1

Substance	ILS
cis[Pt(NH3)2(N1-pyridine)Cl]Cl	103%
cis[Pt(NH3)2(N3-1-methylcytosine)Cl]NO3	73%
cis[Pt(NH3)2(N1-4-chloropyridine)Cl]Cl	77%
cis[Pt(NH3)2(N1-4-methylpyridine)Cl]Cl	83%

System: Mus musculus
Assay: Compound is tested against sarcoma 180 ascites (S180a) in female CFW mice, and evaluated for the best percent of increase in life span at optimal dose of 160 mg/kg
Format: functional, organism-based
Set-up: dose 160 mg/kg
In short: as §1

Substance	ILS
cis[Pt(NH3)2(N7-guanosine)Cl]NO3	79%
cis[Pt(NH3)2(N3-5-methylcytosine)Cl]NO3	84%
cis[Pt(NH3)2(N1-6-methyl-hydroxypyridine)Cl]Cl	93%
cis[Pt(NH3)2(N1-hydroxypyridine)Cl]Cl H2O	97%
cis[Pt(NH3)2(N3-1-beta-D-arabinofuranosylcytocin)Cl]NO3.H2O	51%
